The list is not random: actives were taken first. Their share in the collection is about 4.6%.
OX1R antag-1: antagonists of human orexin 1 receptor (OX1R) | Orexin/Hypocretin receptor type 1 (Homo sapiens), O43613 | OX1R-expressing cells, FRET antagonist read-out | inhibition, % at 6.6 µM | actives 1.8% (n = 330,000) | AID 485270, 2010; in the data active means inhibition mostly above about 38%, no sharp cut-off; inactive means mostly below about 40%
CHO parental Ca: ATP-evoked calcium signal inhibitors, parental CHO, primary screen, counter-screen for OX1R antagonist project, cell-based, fluorescence, Fluo-8 calcium dye | actives 0.63% (n = 330,000) | inhibition, % at 5.6 µM | parental CHO-K1, ATP-induced calcium, Fluo-8 fluorescence;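 active means inhibition above that plate's mean sample inhibition plus 3 SD, cut at about 26% in these data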
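Material – parental CHO cells · Reagent – ATP stimulus · Compound – single nominal dose of 5.6 µM per compound · Detection – Fluo-8 fluorescence · Read-out basis – percent inhibition of calcium signal · Controls – ATP-challenged DMSO wells low, unchallenged DMSO wells high · Repeats – no replicates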
TAAR1 agonist: human TAAR1 agonists, primary screen, Fluo-8 calcium fluorescence, CHO RD-HGA16 cells; Trace amine-associated receptor 1 (Homo sapiens), Q96RJ0; vehicle wells 0%, saturating PEA agonist 100%; activation, % at 3 µM; actives 0.99% (n = 360,000); AID 624467, 2012;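 active means activation above the mean activation of all test compounds in the run plus 3 SD, cut at about 38% in these data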
Target sequence (Q96RJ0 whole entry, looked up): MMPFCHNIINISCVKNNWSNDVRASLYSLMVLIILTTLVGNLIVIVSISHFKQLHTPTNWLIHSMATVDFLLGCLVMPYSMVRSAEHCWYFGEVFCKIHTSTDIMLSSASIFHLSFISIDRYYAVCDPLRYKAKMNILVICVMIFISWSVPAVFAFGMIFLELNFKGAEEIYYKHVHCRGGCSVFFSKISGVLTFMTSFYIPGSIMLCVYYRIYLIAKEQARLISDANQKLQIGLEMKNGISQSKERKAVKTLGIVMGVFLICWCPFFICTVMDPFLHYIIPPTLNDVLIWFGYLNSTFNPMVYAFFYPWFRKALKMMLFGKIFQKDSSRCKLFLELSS
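Signal – calcium-sensitive Fluo-8 signal, excitation 470-495, emission 515-575 nm · System – RD-HGA16 (CHO) cells co-expressing Gα16 and hTAAR1 · Incubation – 17-24 h seeding, 75 min 37 °C dye, 30 min RT · Compound dosing – 3 µM single concentration · Repeats – no replicates (n 1)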
TAAR1 antag: human TAAR1 antagonists, primary screen, Fluo-8 calcium fluorescence, CHO RD-HGA16 cells. actives 1.5% (n = 360,000). Trace amine-associated receptor 1 (Homo sapiens), Q96RJ0. inhibition, % at 3 µM. antagonist;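 active means inhibition above a per-plate cutoff, the mean inhibition of test compounds on that plate plus 3 SD, cut at about 49% in these data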
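Assay system: RD-HGA16 CHO cells with stable hTAAR1 and Gα16 / Reagent: EC80 β-phenethylamine stimulus / Doses: 3 µM, single point / Timing: dye loading 75 min at 37 °C, then 30 min room temperature / Measured by: Fluo-8 intracellular calcium dye fluorescence, real-time kinetic reads / Controls: vehicle wells and EC80 agonist wells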
OX1R antag-2: OX1R (HCRTR1) antagonists, primary screen, fluorescence, CHO/OX1R cells, Fluo-8 calcium, orexin A. Fluo-8 calcium fluorescence. Orexin/Hypocretin receptor type 1 (Homo sapiens), O43613. inhibition, % at 5 µM. actives 0.43% (n = 330,000);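 active means inhibition above its plate's threshold, mean inhibition of all tested compounds on the plate plus 3 SD, cut at about 37% in these data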
GPR7 antag: GPR7 receptor antagonists, primary screen, cell-based, fluorescence, single concentration | inhibition, % at 4.4 µM | GPR7-expressing cells, fluorescence antagonist assay | actives 1.1% (n = 290,000) | Neuropeptides B/W receptor type 1 (Homo sapiens), P48145 | AID 1861, 2009; in the data active means inhibition above about 16%, passing the limit was not always enough;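 further: cells stimulated with the agonist NPW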
OX1R HTRF conf: OX1R (HCRTR1) antagonists, confirmation, cell-based, HTRF. shares compounds with OX1R antag-1. OX1R-expressing cells, HTRF antagonist assay. inhibition, % at 6.6 µM. actives 49% (n = 1,800); in the data active means inhibition above about 55%;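 further: CHO cells expressing OX1R stimulated with orexin A at about EC80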
CHO-K1 HTRF cnt: signal inhibition in parental CHO-K1 cells, counter-screen for OX1R antagonist project, cell-based, HTRF; shares compounds with OX1R antag-1; HTRF counterscreen; inhibition, % at 6.6 µM; actives 48% (n = 1,800); AID 493232, 2011; in the data active means inhibition above about 17%
Numbers stand for hits.

Results for Cc1cc(F)ccc1S(=O)(=O)N1CCCOC1CNC(=O)C(=O)NCCc1ccco1 (centres undefined) ?
TAAR1 agonist: inactive; TAAR1 antag: inactive

What do the screens show for `COc1ccccc1C(=O)N1CCN(C(=O)[C@@H](Cc2ccccc2)NC(=O)[C@H]2O[C@@H](n3ccc(N)nc3=O)[C@H](O)[C@@H]2O)CC1`?
TAAR1 agonist: inactive; TAAR1 antag: inactive

How did O=C(CSc1ccc([N+](=O)[O-])cn1)Nc1ccc2[nH]c(=O)[nH]c2c1 do in these assays?
OX1R antag-1: 93; CHO parental Ca: inactive; TAAR1 agonist: inactive; TAAR1 antag: inactive; OX1R antag-2: inactive; GPR7 antag: inactive; OX1R HTRF conf: inactive; CHO-K1 HTRF cnt: 24

Results for COc1ccc(Cl)cc1C(=O)NNC(=O)CSc1nncn1C ?
OX1R antag-1: inactive; CHO parental Ca: inactive; TAAR1 agonist: inactive; TAAR1 antag: inactive; OX1R antag-2: inactive

What do the screens show for `O=C(c1cc([N+](=O)[O-])cc([N+](=O)[O-])c1)N1CCOCC1`?
OX1R antag-1: 110.9; CHO parental Ca: inactive; TAAR1 agonist: inactive; TAAR1 antag: inactive; OX1R antag-2: inactive; GPR7 antag: inactive; OX1R HTRF conf: inactive; CHO-K1 HTRF cnt: 78.0

What do the screens show for `CCC(C)NC(=O)c1cc(-c2cccs2)nc2ccccc12` (centres undefined)?
OX1R antag-1: inactive; CHO parental Ca: inactive; TAAR1 agonist: inactive; TAAR1 antag: inactive; OX1R antag-2: inactive; GPR7 antag: inactive

What do the screens show for `COc1cc(C(=O)O)nc2ccc([N+](=O)[O-])cc12`?
OX1R antag-1: 88; CHO parental Ca: inactive; TAAR1 agonist: inactive; TAAR1 antag: inactive; OX1R antag-2: inactive; GPR7 antag: inactive; OX1R HTRF conf: 60; CHO-K1 HTRF cnt: 98

What do the screens show for `N=c1c(C(=O)NCc2ccc(F)cc2)cc2c(=O)n3ccccc3nc2n1CCCN1CCOCC1`?
OX1R antag-1: 82; CHO parental Ca: inactive; TAAR1 agonist: inactive; TAAR1 antag: inactive; OX1R antag-2: inactive; GPR7 antag: inactive; OX1R HTRF conf: 65; CHO-K1 HTRF cnt: 35

How did CC(C)(C)C1CCC(=NNc2ccc(S(N)(=O)=O)cc2[N+](=O)[O-])CC1 (centres undefined) do in these assays?
OX1R antag-1: inactive; CHO parental Ca: inactive; TAAR1 agonist: inactive; TAAR1 antag: inactive; OX1R antag-2: inactive; GPR7 antag: inactive

How did CCN1CCc2c(C#N)c(N3CCOCC3)nc(NCCO)c2C1 do in these assays?
OX1R antag-1: 78.5; CHO parental Ca: inactive; TAAR1 agonist: inactive; TAAR1 antag: inactive; OX1R antag-2: inactive; GPR7 antag: inactive; OX1R HTRF conf: inactive; CHO-K1 HTRF cnt: inactive

Results for CC(C)(CO)Nc1ccc([N+](=O)[O-])cc1[N+](=O)[O-] ?
OX1R antag-1: 93.6; CHO parental Ca: inactive; TAAR1 agonist: inactive; TAAR1 antag: inactive; OX1R antag-2: inactive; GPR7 antag: inactive; OX1R HTRF conf: inactive; CHO-K1 HTRF cnt: 37.5

How did Cn1cnc([N+](=O)[O-])c1Oc1cccc2ccccc12 do in these assays?
OX1R antag-1: 85.0; CHO parental Ca: inactive; TAAR1 agonist: inactive; TAAR1 antag: inactive; OX1R antag-2: inactive; GPR7 antag: inactive; OX1R HTRF conf: inactive; CHO-K1 HTRF cnt: inactive
